This is a sample that favours compounds with a hit; in the whole collection about 1.5% have one here.
EP2 modulator = modulates human prostaglandin E2 receptor EP2 signaling; EP2-expressing cells, cAMP HTRF FRET, PGE2 co-stimulation; induction, % at 25 µM; 260,000 tested, 0.83% active; AID 940;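 active = compounds whose cAMP rise, as percent of the full-agonist control response, exceeds 60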;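 note: rat C6 glioma line stably carrying human EP2 under a CMV promoter; the protocol text gives 20 µM as final concentration; 100% = response of wells given 1 µM PGE2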
EP2 antag = EP2 receptor (human) inhibition; AID 1422; inhibition, % at 25 µM; 260,000 tested, 0.52% active; C6 glioma cells expressing human EP2, cAMP TR-FRET; cells stimulated with saturating PGE2; P43116;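 active = percent inhibition above 40 after rounding to a whole number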;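 note: rat C6 glioma host cells with rolipram phosphodiesterase inhibitor present; the protocol text gives 20 µM as final concentration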
ABCB1 inh = inhibitors of human ABCB1 transporter, ABCG2 counter-screen; P08183; CCRF-Adr cells, JC-1 efflux, flow cytometry; inhibition, % at 6.6 µM; 190,000 tested, 0.067% active; AID 1326; in the data active = inhibition above about 40%;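 note: 0% = vehicle and 100% = reference inhibitor; higher value means more JC-1 retained so stronger ABCB1 efflux block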
RBBP9 inh = blocks human serine hydrolase RBBP9 | O75884 | recombinant RBBP9, FP-Rh probe fluorescence polarization | inhibition, % at 7.94 µM | 220,000 tested, 0.2% active | AID 1515;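 active = inhibition above the campaign mean of all tested compounds plus 3 SD, cut at about 14% in these data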;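 note: plate controls were DMSO wells with RBBP9 for no effect and wells lacking RBBP9 protein for full effect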
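Test system: recombinant human RBBP9. Quantity: 2.5 µM RBBP9 dispensing solution, before mixing. Detection: FP readout at 525/598 nm. Reagent: Serine-hydrolase probe FP-Rh, 375 nM pre-mixing. Measure: % inhibition. Control set: DMSO-treated enzyme wells and wells lacking RBBP9. Buffer or medium: Tris-NaCl-Pluronic buffer, pH 8.0. Times: preincubation 30 min plus labeling 45 min at 25 °C.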
ABCG2 inh = inhibitors of human ABCG2 transporter, ABCB1 counter-screen | 190,000 tested, 0.1% active | IgMXP3 cells, JC-1 efflux, flow cytometry | Q9UNQ0 | inhibition, % at 6.6 µM | AID 1325;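 active = inhibition above 80%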;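 note: 0% = DMSO and 100% = nicardipine control wells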
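Test system: IgMXP3 cells (ABCG2) mixed with DDAO far-red-labelled CCRF-Adr cells (ABCB1). Reagent: JC-1 transporter substrate. Compound dosing: single test compound dose, 6.6 µM final. Times: 10 min compound exposure, 25 °C. Detection: flow cytometry of retained JC-1 fluorescence. Read-out basis: efflux inhibition in percent versus controls. Controls: nicardipine and DMSO wells.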
EP2 cAMP induct = EP2 receptor cAMP induction, counter-screens negative. shares compounds with EP2 modulator. 1,300 tested, 47% active. C6 glioma EP2 cells, cAMP HTRF induction; plus low (about EC15) PGE2 agonist. calls only at 20 µM (by protocol);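 active = cAMP induction above 50% in the main assay while under 30% in all four parallel counter assays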;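 note: rat C6 glioma cells stably expressing human EP2 receptor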
* marks the source's active call; other numbers are inactive results; i = inactive; . = no result given; + = active, no number; ! = repeats disagree.

SMILES	EP2 modulator	EP2 antag	ABCB1 inh	RBBP9 inh	ABCG2 inh	EP2 cAMP induct
CC1CCCN(C(=O)CSc2cnc3ccccc3n2)C1 (configuration not stated)	68.4*	16.3	0.2	-5.0	5.9	i
CCOC(=O)c1[nH]c2ccc(OC)cc2c1NS(=O)(=O)c1ccc(Cl)s1	95.6*	4.3	0.3	-1.4	2.0	+
CC(C)CCn1c(-c2nonc2N)nc2ccccc21	69.7*	10.9	0.0	-9.6	0.8	i
Cc1c(NC(=S)NC(=O)c2ccc(-c3ccc(Cl)cc3)o2)cccc1C(=O)O	98.9*	9.3	-0.3	-2.4	0.5	+
CC1=C(C(=O)Nc2ccc(C)c(C)c2)C(c2cccs2)NC(=O)N1 (configuration not stated)	-70.2	12.7	.	.	.	.
CCNC(=S)NCCCNc1nc2ccc(OCC)cc2cc1C#N	-74.6	9.4	.	.	.	.
CCOC(=O)C1CCCN(c2c(C(=O)c3ccccc3)cnc3ccc(OC)cc23)C1 (configuration not stated)	68.2*	7.0	3.5	-1.7	0.8	i
O=S1(=O)N=C(Nc2ccc3c(c2)OCCO3)c2ccccc21	-28.6	1.9	.	.	.	.
COc1ccc2c(c1)NC1(CCN(CCCOc3ccccc3)CC1)c1cccn1-2	-95.4	.	.	.	.	.
O=C1COc2nc3cc4c(cc3cc2CN1Cc1ccccc1Cl)OCO4	-67.3	.	.	.	.	.
CCOc1ccc(-c2nnc3n2N=C(c2ccc(OC)cc2)CS3)cc1	74.9*	2.9	-2.5	-5.4	-2.7	+
O=C(c1ccncc1)N1C2CCC1CC(O)(c1ccccn1)C2 (configuration not stated)	-18.7	.	.	.	.	.
O=C(Nc1ccc2c(c1)OCO2)c1cccc2c1C(=O)N(C1CCCCC1)C2	71.1*	3.1	1.9	2.4	6.6	+
O=C(CNCC1CCCCC1)Nc1ccccc1N1CCCCC1	65.7*	5.4	0.6	-0.9	2.0	+
Cc1ccc(-n2cc(-c3ccccc3)c3c(N4CCN(C)CC4)ncnc32)cc1	-1.2	5.4	8.9	-0.1	4.7	.
COc1ccccc1CNC(=O)C1(c2ccc(Cl)cc2)CC1	68.6*	8.1	-0.1	4.5	1.7	i
CCOC(=O)c1cc(C)sc1NC(=O)c1ccc(Cl)s1	65.0*	6.7	0.1	-3.4	1.9	+
CC(C)N(Cc1ccc(C(=O)N2CCC3(CC2)NC(=O)c2ccccc2O3)o1)C(C)C	-14.5	8.1	.	.	.	.
O=C(Nc1ccccc1Oc1ccccc1)c1ccc(Br)o1	63.8*	19.8	0.2	-3.1	13.0	+
CC(=O)N1c2c(ccc3ccccc23)C(C)CC12CCCCC2 (configuration not stated)	29.2	12.1	0.1	-7.4	0.0	.
O=C(NNc1ccc([N+](=O)[O-])cc1)C1C2CCCCC21 (configuration not stated)	-3.4	6.6	0.6	1.7	2.9	.
CC1=CC2C(C(C)C)CCC(C)(O)C2CC1 (configuration not stated)	65.4*	6.0	.	.	.	+
CCOc1nc(-c2ccc(C)cc2)ccc1-c1noc(COC)n1	42.8	10.0	0.4	-1.7	6.0	.
CC(=O)Nc1ccc(Nc2c3c4c(cccc4n(C)c2=O)C(=O)c2ccccc2-3)cc1	19.2	12.4	10.2	0.8	9.5	.
CC1=CC2C(CC1=O)C(C)=CCC2C(C)C (configuration not stated)	54.5	2.1	.	.	.	+
SMILES	EP2 modulator	EP2 antag	ABCB1 inh	RBBP9 inh	ABCG2 inh	EP2 cAMP induct
COc1ccc(-c2c3c([nH]c(=S)c2C#N)CCC3)cc1	76.8*	18.0	0.1	-5.5	1.2	i
COc1ccc(C(=O)Nc2cccc(-c3nc4ccccc4o3)c2C)cc1OC	-9.8	11.3	.	.	.	.
CCOC(=O)C(C)(C)N(Cc1cccc(C)c1)S(=O)(=O)c1cccc([N+](=O)[O-])c1	36.4	5.1	1.2	4.6	43.6	.
CCN1C(=O)C2(SC(NC(C)=O)=NN2C(C)=O)c2cc(OC)ccc21 (configuration not stated)	7.5	24.8	.	.	.	.
C=CCn1c(SCC(N)=O)nc(C)cc1=O	68.2*	12.1	0.2	-8.7	0.6	i
C=CCSc1nc(Oc2ccccc2)c2sccc2n1	69.3*	8.2	0.8	-7.5	8.9	i
Cc1ccc(S(=O)(=O)c2c(C)cc(C)nc2N2CCCC2)cc1	53.4	5.5	0.0	-3.2	0.0	.
O=C(CC(Sc1ccccc1)c1cccs1)c1ccco1 (configuration not stated)	88.8*	11.5	0.0	-5.6	0.7	i
Cc1cc2c3c(c1)C(C)(c1ccccc1)CC(C)(C)N3C(=O)C21C(C#N)=C(N)OC2=C1C(=O)CC(C)(C)C2 (configuration not stated)	17.4	6.6	3.1	-7.1	32.1	.
FC(F)(F)c1cccc(-c2nc3nc(Cl)c(Cl)nc3[nH]2)c1	12.4	11.2	.	-7.0	.	.
O=C(CC1CCCCC1)N1CCC[C@H]1Cn1nc(-c2ccc3c(c2)OCO3)ccc1=O	-37.0	.	.	.	.	.
O=C(CNC1CCCCCC1)Nc1ccccc1N1CCCCC1	-17.3	8.0	0.3	2.9	1.5	.
Cn1c(/C=C/N(Cc2ccccc2)c2ccccc2)c([N+](=O)[O-])c(=O)n(C)c1=O	67.8*	4.9	1.7	-0.9	5.8	+
O=C(CCC1CCCC1)N1CCC(c2nc3c(nnn3Cc3ccc(F)cc3)c(=O)[nH]2)CC1	9.7	9.6	.	.	.	.
COc1ccc(C2(O)CCN(CC(=O)Nc3ccccc3C(N)=O)CC2)cc1	-4.1	.	.	.	.	.
CCN(CC)C(=O)CN1CCC2(CC1)CC(O)c1cc(C)c(C)cc1O2 (configuration not stated)	-3.4	9.3	.	.	.	.
C[C@H](CCC(=O)O)[C@H]1CC[C@H]2[C@@H]3[C@H](O)C[C@@H]4C[C@H](O)CC[C@]4(C)[C@H]3C[C@H](O)[C@]12C	.	12.2	.	.	.	.
Cc1nc(C)n(C(C)CC(=O)N2CCC3(CC2)NC(=O)c2ccccc2O3)n1 (configuration not stated)	-15.3	.	.	.	.	.
Clc1ccc(Cn2c(/C=C/c3ccco3)nc3ccccc32)cc1	68.8*	9.4	0.8	-7.2	2.8	+
O=C(O)/C=C/c1ccccc1Oc1ccc(Cl)cc1Cl	87.3*	3.6	1.1	-6.8	3.0	+
O=C(N/N=C/c1ccc[nH]1)c1ccccc1OCc1ccccc1Cl	65.8*	8.5	0.0	-5.6	0.5	+
CCOP(=O)(c1ccccc1)c1nc(-c2ccccc2C)oc1NCc1ccccc1 (configuration not stated)	46.7	5.9	.	-6.0	.	.
CCCn1c(NN)nc2c1c(=O)n(C)c(=O)n2C	-4.6	12.6	.	.	.	.
CCOC(=O)c1c(-c2ccc(OC)cc2)csc1NC(=O)CC	50.0	4.8	.	.	.	.
Cc1cccc(-n2c(CCn3nc(C)c([N+](=O)[O-])c3C)n[nH]c2=S)c1	61.5*	11.3	-0.1	4.3	0.0	i
N#CCCSc1ncnc2c1oc1ccccc12	66.3*	8.7	0.0	1.6	0.2	i
N#CN=C1SCCS1	65.6*	13.4	1.1	-8.3	3.7	i
O=C(C(c1ccccc1)c1ccccc1)N1CCCc2ccccc21	78.1*	17.3	1.1	-12.1	1.7	+
O=C(Cc1c(F)cccc1Cl)Nc1ccccc1N1CCCCC1	75.4*	5.2	0.2	1.1	1.8	+

Screening data: PubChem BioAssay, several laboratories
